Compound activity (PubChem)
T cruzi repl: T. cruzi replication inhibition; T. cruzi beta-gal in NIH3T3, luminescence, 90 h; inhibition, % (test concentration not listed); actives 1.4% (n = 300,000); AID 1885;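 active means mean inhibition across valid replicates above about 55%, limit read from the data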;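 further: signal also drops with host cell toxicity which is not excluded here; 0% = plate median of DMSO wells and 100% = zero luminescence signal; higher percent means less beta-gal luminescence so fewer parasites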
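compound dosing = single 50 nL compound addition per well in DMSO | material = NIH/3T3 host cells with β-galactosidase reporter T. cruzi | input = 5,000 host fibroblasts per well | timing = ≥90 h infection period, 3 h prior cell attachment | read-out basis = percent inhibition of parasite-derived β-gal signal | detection = GalScreen β-gal luminescence, detergent lysis, 60 min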
Mdm2-MdmX inh: inhibitors of human Mdm2/MdmX interaction. O15151+Q00987. SaOS-2 split-luciferase Mdm2/MdmX complementation, luminescence. inhibition, % at 8 µM. actives 3% (n = 330,000). AID 485346;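 active means inhibition of at least 50% at 8 µM in the primary screen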
SKKanGAS inh: blocks kanamycin growth of S. pyogenes SKKanGAS strain; inhibition, % at 7.5 µM; actives 1.3% (n = 300,000); AID 1662; BacTiter-Glo, 6 h;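 active means mean replicate score, as percent of positive control median, at least 50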;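 further: strain carries kanamycin resistance gene driven by streptokinase promoter and grows in 40 µg/ml kanamycin; loss of luminescence reflects streptokinase promoter inhibition or plain growth inhibition; 0% = median of DMSO wells and 100% = positive control at its reference dose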
aSyn 5UTR inh: 5' untranslated region of α-synuclein, MLPCN primary screen; alpha-synuclein 5'UTR reporter, inhibitor activity; inhibition, % (tested at 7.5 µM); actives 0.82% (n = 300,000); AID 1813; in the data active means inhibition above about 60%;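 further: H4 neuroglioblastoma cells stably carrying SNCA 5'UTR luciferase fusion; 0% = DMSO wells and 100% = positive control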
CSC inhib: cancer stem cell inhibition; actives 1.1% (n = 300,000); inhibition, % at 7.5 µM; AID 2717; cancer stem cell-like cells viability, luminescence; in the data active means inhibition above about 75%; tested in HMLE shEcad cells
Numbers without * were called inactive; . = no result given. Only some compounds are listed: those with a hit (about 5.4% of all), similar ones and a draw of the others.

SMILES | T cruzi repl | Mdm2-MdmX inh | SKKanGAS inh | aSyn 5UTR inh | CSC inhib
Cc1nc2cc(Cl)ccc2c(=O)n1Cc1ccncc1 | -5.9 | 18.9 | -8.1 | -0.8 | -16.0
CCN1C(=O)C(C)S/C1=N\S(=O)(=O)c1ccc(Cl)s1 (centres undefined) | 14.6 | 23.5 | -0.8 | -3.2 | .
Cn1nc([N+](=O)[O-])nc1Oc1ccccc1 | 79.4* | -10.7 | 2.6 | 11.8 | .
Cc1ccc(NC(=O)Cn2c(O)c(N=NC(=O)c3cc4ccccc4cc3O)c3ccccc32)cc1 | . | . | . | . | 98.5*
Nc1ccc(C(=O)N/N=C/c2sc(N3CCOCC3)nc2-c2ccccc2)cc1 | 9.3 | -3.2 | 8.3 | 25.4 | 4.3
CC(=NCCc1c(C)[nH]c2ccc(OCc3ccccc3)cc12)C1=C(O)CC(c2ccccc2)CC1=O (centres undefined) | 58.1* | 28.5 | 8.6 | 10.4 | 11.8
Cc1nc(-c2ccccn2)nc(SCC(=O)c2ccc(F)cc2)c1Cl | 0.2 | 19.9 | 84.6* | -9.8 | -15.8
Cc1c(C(=O)N(Cc2ccccc2)Cc2cccs2)cnn1-c1ccc(Cl)cc1 | 42.8 | 24.8 | 25.4 | -3.6 | 79.7*
COc1ccc(Cc2noc(CN3CCN(Cc4cccc(Cl)c4)CC3)n2)cc1OC | 59.9* | 18.3 | -15.5 | 13.1 | 2.2
Cc1nc(SCC(=O)N2c3ccccc3NC(=O)CC2C)c2c(C)c(C)sc2n1 (centres undefined) | . | 14.6 | . | . | .
COc1ccc(-n2c(C)cc(C(=O)CSc3ccc(NC(C)=O)cc3)c2C)cc1 | 11.2 | -62.6 | 2.6 | -89.1 | 168.6*
COC(=O)c1sc(-c2ccc(C(C)(C)C)cc2)cc1NC(=O)c1ccccc1C(=O)O | -12.9 | 11.5 | 54.0* | -67.3 | 25.9
Cc1ccc(SCC(=O)N2c3ccccc3Sc3ccccc32)cc1 | 35.2 | 22.8 | 51.5* | -2.1 | 19.8
O=C(Nc1ccccc1)N1CCN(S(=O)(=O)c2ccccc2)CC1 | 0.5 | 4.2 | -1.6 | -11.7 | 1.0
O=C(N/N=C/c1cccc(O)c1)c1cc(-c2ccc3c(c2)OCO3)n[nH]1 | -5.0 | 14.7 | 20.7 | 2.8 | 75.8*
c1cc2c3c(cccc3c1)NC1(CCCCCC1)N2 | 7.5 | 24.4 | 2.5 | 14.4 | 7.8
Cc1ncc(CO)c(CNc2ccc(-c3nc4ccccc4[nH]3)cc2)c1O | -13.7 | -37.4 | -13.1 | -14.4 | -6.3
C=CC1=C(C(=O)O)N2C(=O)[C@@H](NC(=O)/C(=N\O)c3csc(N)n3)[C@H]2SC1 (stereo in doubt) | -18.6 | 10.8 | 106.9* | 13.5 | -2.3
Cc1ncc(CN2CCCC(CCC(=O)NCc3ccc(F)c(F)c3)C2)s1 (centres undefined) | 61.3* | 3.2 | 4.6 | -1.1 | -0.6
COc1ccc(C(=O)NCc2ccccc2CN2CCCC2)cc1S(=O)(=O)N1CCOCC1 | . | 36.0 | . | . | .
COc1ccc(CNC(=O)COc2ccc(OC)cc2)cc1 | 2.6 | 4.9 | -3.7 | 0.8 | 0.0
Cc1ccc(NC(=S)NC(=O)c2ccc(F)cc2)cc1S(=O)(=O)Nc1ccccc1Cl | -9.0 | 46.3 | 26.3 | 5.4 | 78.8*
O=C(CCN1C(=O)c2ccccc2C1=O)NCc1ccc(Cl)cc1 | -13.2 | -22.5 | 0.1 | 2.0 | 6.0
CCOC(=O)c1sc(NC(=O)CN2CC(C)OC(C)C2)nc1C (centres undefined) | 3.3 | -17.3 | -1.7 | 23.1 | 26.9
COc1ccc(-n2c(SCC(N)=O)nnc2-c2ccc(NS(=O)(=O)c3ccc(C)cc3)cc2)cc1 | -1.0 | 4.2 | -4.2 | -6.7 | -7.9
SMILES | T cruzi repl | Mdm2-MdmX inh | SKKanGAS inh | aSyn 5UTR inh | CSC inhib
COc1ccc(OC)c(NC(=O)Cn2cc(C=O)c3ccccc32)c1 | -5.5 | 17.6 | 2.2 | 12.3 | -12.1
Cc1ccc(-n2c(O)c(C=Nc3ccccc3-c3n[nH]c(=S)[nH]c3=O)c3ccccc3c2=O)c(C)c1 | 21.2 | 3.1 | 72.6* | 7.6 | 12.4
COc1ccc(-c2cc(-c3ccc(Br)cc3)nc3ncnn23)cc1OC | 8.7 | 9.7 | 16.6 | 5.8 | -2.9
CNc1ncnc(Sc2ccc(Cl)cc2)c1[N+](=O)[O-] | 65.7* | 14.5 | 7.5 | -24.6 | 17.8
COCc1cc(CN2CCCC(C(=O)c3cccc(C(F)(F)F)c3)C2)ccc1OC (centres undefined) | 65.7* | 2.2 | 4.5 | -13.6 | 25.6
Cc1ccc(C(=O)N/C(=C\c2cn(C)c3ccccc23)C(=O)NCCCN2CCOCC2)cc1 | -4.5 | 10.4 | -3.2 | 9.0 | -14.9
C[C@@H](NC(=O)c1[nH]cnc1C(=O)Nc1nccs1)c1ccccc1 | . | 43.3 | . | . | 18.1
CCCCCCCCCCS(=O)(=O)N/N=C/c1ccc([N+](=O)[O-])cc1 | -1.8 | 2.6 | 14.2 | 15.6 | 86.0*
